The source made the active and inactive calls. The rule behind the calls is not given here.
Assays:
[1] = Retention time of the compound by RP-HPLC analysis; format: physicochemical
Outline: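 RP-HPLC with eluent A 0.1% TFA in water and eluent B 0.1% TFA in CH3CN, detection at 280 nm.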

[2] = biological target: T1, Prostaglandin E synthase (Homo sapiens) (UniProt O14684); assay: Inhibition of mPGES-1 in interleukin-1 beta-stimulated human A549 cell microsomes assessed as reduction in PGE2 production using PGH2 as substrate at <10 uM treated for 15 mins prior to substrate addition measured after 1 min by RP-HPLC analysis
T1 sequence (whole entry): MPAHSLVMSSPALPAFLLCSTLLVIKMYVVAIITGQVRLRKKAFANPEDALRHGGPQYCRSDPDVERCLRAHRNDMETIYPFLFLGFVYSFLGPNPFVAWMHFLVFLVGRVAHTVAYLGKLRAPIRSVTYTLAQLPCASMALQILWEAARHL
Outline: (§1)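 Diluted in 0.1 M potassium phosphate pH 7.4 with 2.5 mM GSH. Compound or vehicle 15 min at 4 °C, then PGH2 added, 1 min. Stopped with FeCl2/citric acid plus 11β-PGE2 internal standard. PGE2 by SPE and RP-HPLC. Mean ± SE.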

Prostaglandin E synthase = biological target: T2, Prostaglandin E synthase (Homo sapiens, UniProt O14684); assay: Inhibition of mPGES-1 in interleukin-1 beta-stimulated human A549 cell microsomes assessed as reduction in PGE2 production using PGH2 as substrate treated for 15 mins prior to substrate addition measured after 1 min by RP-HPLC analysis; outline: as §1
T2 sequence (O14684 whole entry): T1 sequence (whole entry)

[3] = biological target: T1, Prostaglandin E synthase (Homo sapiens); assay: Inhibition of mPGES-1 in interleukin-1 beta-stimulated human A549 cell microsomes assessed as reduction in PGE2 production using PGH2 as substrate at 10 uM treated for 15 mins prior to substrate addition measured after 1 min by RP-HPLC analysis; outline: as §1

SMILES	Retention_time [1] [min]	inhibition [2]	IC50 (Prostaglandin E synthase) [µM]	inhibition [3] [%]
CCOC(=O)C1=C(C(=O)c2ccc(OC)cc2)C(c2cccc(C=O)c2)NC(=O)N1 (configuration not stated)	24.7	inactive		
CCOC(=O)C1=C(C(=O)c2ccc(OC)cc2)[C@H](c2ccc(-c3cccc(C(F)(F)F)c3)o2)NC(=O)N1C	30.3		7.56	
CCOC(=O)C1=C(C(=O)c2ccc(OC)cc2)C(c2ccc(-c3cccc(C(F)(F)F)c3)o2)NC(=S)N1 (configuration not stated)	32.3		> 30	37
CCOC(=O)C1=C(C(=O)c2ccc(OC)cc2)[C@H](c2ccc(-c3cccc(C(F)(F)F)c3)o2)NC(=O)N1	34.2		4.16	
CCOC(=O)C1=C(C(=O)c2ccc(OC)cc2)[C@H](c2cccc(-c3ccc(C#N)cc3)n2)NC(=O)N1	20.8	inactive		

Continued, values first:

Retention_time [1] [min]	inhibition [2]	IC50 (Prostaglandin E synthase) [µM]	inhibition [3] [%]	SMILES
26.4	inactive			CCOC(=O)C1=C(C(=O)c2ccc(OC)cc2)[C@H](c2coc3c(Br)cc(Br)cc3c2=O)NC(=O)N1
26.7	inactive			CCOC(=O)C1=C(C)N(C)C(=O)NC1c1ccc(-c2cccc(C(F)(F)F)c2)o1 (configuration not stated)
22.9	inactive			CCOC(=O)C1=C(C(=O)c2ccc(OC)cc2)C(c2cccc(OCC)c2)NC(=O)N1 (configuration not stated)

Source: ChEMBL document CHEMBL3286213, “Exploration of the dihydropyrimidine scaffold for the development of new potential anti-inflammatory agents blocking prostaglandin E₂ synthase-1 enzyme (mPGES-1)” (Eur J Med Chem, 2014)
